Measurements from the RNAGym collection of RNA variant scans (doi:10.1038/nmeth.2970).

B1: NELF-E aptamer (parent)
chain: CCCAACGACUGCCGAGCGAGAUUACGCUUGAGCGCCCCACUGAGGAUGCCCACGGGCGAUUGGGGCACGG

Variants of: B1
Assay: HiTS-RAP
Conditions: with NELF-E (Drosophila)
How it was run: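 Aptamer DNA templates carrying a T7 promoter and ter site were sequenced on an Illumina GAIIx flowcell, then transcribed in situ by T7 RNA polymerase and halted by GST-Tus (30 minutes, 37°C). Clusters were imaged after 30-minute room-temperature equilibration with NELF-E-mOrange at 0.064 to 1000 nM in HEPES binding buffer, and only the first binding curve was used. Intensities were normalised to sequencing intensity and averaged per sequence. Kd came from weighted Hill fits, keeping fits with variance below 1,000,000.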
CCCAACGUCUGCCGAGCGAGAGUACGCUUGAGCGCCCCACUGAGGAUGCCCACGGGCGAUUGGGGCACGG was tested, and the Kd was 6.1 nM. CCCAACGACUGCCGAGCGAGAUUACGCUUGAGCGCCCCACUGAGGAUGCCCACGGGCGAUUUGUGCACGG gave a Kd of 5.62 nM. Variant CCCAACGACGGCCGAGCGAGAUUACGCUUGAGCGCCCCGCUGAGGAUGCCCACGGGCGAUUGGGGCACGG has a Kd of 10.1 nM. CCCAACGGCUGCCGAGCGAGAUUACGCUUGAGCGCCCCACUGAGGAUGCCCACGGGCGAUUGGGGCACGG gave a Kd of 5.44 nM. CCCAUCGACUGCCGAGCGAGAUUACGCUUGAGCGCCCCACUGAGGAUGCCCACGGGCGAUUGGGGCUCGG was tested, and the Kd was 7.25 nM. In the case of CCCAACGACUGGCGAGCGAGAUUACGCUUGAGCGCCCCACUGAGGAUGCCCUCGGGCGAUUGGGGCACGG, the Kd is reported as 16.2 nM. Work on CCCAACGACGGCCGAGCGAGAUUACGCUUGAGCGCCCCACUGAGGAUGCCCAAGGGCGAUUGGGGCACGG yielded a Kd of 5.46 nM. With CCCAACGAGUGCCGAGCGAGAUUACGCUUGAGCGCCCCUCUGAGGAUGCCCACGGGCGAUUGGGGCACGG the Kd was 29.8 nM. Work on CCCAACGACUGCCGAUCGAGAUUACGCGUGAGCGCCCCACUGAGGAUGCCCACGGGCGAUUGGGGCACGG yielded a Kd of 6.45 nM. CCCAACGACUGCGGAGCGAGAUUACGCUUGAGCGCCCCACUGAGGAUGCCCACGGGCGAUUGGGGUACGG gave a Kd of 5.32 nM. CCCAACGACUGCCGAGCGAGAUUACGCUUGGGCGCCCCACUGGGGAUGCCCACGGGCGAUUGGGGCACGG showed a Kd of 11.3 nM. With CCCAACGACUGCGGAGCGAGAUUACGCUUGAGCGCCCCACUGAGGAUGCCCACGGGCGUUUGGGGCACGG the Kd was 42.1 nM. CCCAAAGACUGCCGAGCGAGAUUACGCUGGAGCGCCCCACUGAGGAUGCCCACGGGCGAUUGGGGCACGG was tested, and the Kd was 6.91 nM. CCCAACGACUGCCGAGCGAGAGUACGCGUGAGCGCCCCACUGAGGAUGCCCACGGGCGAUUGGGGCACGG gave a Kd of 6.89 nM. For CCCAACGACUGCCGAGGGAGAUUACGCUUGAGCGCCCCACUGAGGAUGCCCACGGGCGAUUGGGUCACGG, the Kd was 7.17 nM. In the case of CCCAACGACUGCCGAGGUAGAUUACGCUUGAGCGCCCCACUGAGGAUGCCCACGGGCGAUUGGGGCACGG, the Kd is reported as 6.33 nM. Variant CCCAACGACUGCCGAGGAAGAUUACGCUUGAGCGCCCCACUGAGGAUGCCCACGGGCGAUUGGGGCACGG has a Kd of 6.63 nM. Work on CCCAACGACUGCCGAGCGAGAUGACGCUUGAGCGCCCCACUGAGGAUGCCCACGGUCGAUUGGGGCACGG yielded a Kd of 5.61 nM. CCCAGCGACUGCCGAGCGAGAUUACGCUUGAGCGCCCCACUGAGGAUGCCCACGGGCGAUUGAGGCACGG gave a Kd of 14.1 nM. For CCCAACGACUGCCGAGCGAGAUUACGCUUGAGCGCCCCACUGAGGAUGCCCACGGGCGAUUGGGGCAGGG, the Kd was 4.57 nM. CCCGACGACUGCCGAGCGAGAUUACGCUUGAGCGCCCCACUGAGGAUGCCCACGGGCGAUUGGGCCACGG gave a Kd of 16.2 nM. CCCAACGACUGCCGAGCGAGAUUACGCUUGAGCGCCCCACUGAGGAUGCCCACGGUCGAUUGGGGCACGG was tested, and the Kd was 5.3 nM. CCCAACGACGGCCGAGCGAGAUUACGCUUGAGCGCCCGACUGAGGAUGCCCACGGGCGAUUGGGGCACGG showed a Kd of 7 nM. Work on CCCAACGACUGCCGAGCGAGAUUACGCUUGAGCGCCCCACGGAGGAUGCCCACGGGCGGUUGGGGCACGG yielded a Kd of 35.1 nM. With CCCAACGAGUGCCGAGCUAGAUUACGCUUGAGCGCCCCACUGAGGAUGCCCACGGGCGAUUGGGGCACGG the Kd was 6.65 nM. With CCCAACGAGUGCCAAGCGAGAUUACGCUUGAGCGCCCCACUGAGGAUGCCCACGGGCGAUUGGGGCACGG the Kd was 6.55 nM. CCCAAGGACUGCCGAGCGAGAUUACGCUUGAGCGCCCCACUGAGGAUGCCCACGGGCGAUUGGGGCGCGG gave a Kd of 6.07 nM. Variant CCCAACGACUGCCGAGCGAGAUUACGCUGGAGCGCCCCAUUGAGGAUGCCCACGGGCGAUUGGGGCACGG has a Kd of 56.1 nM. CCCAUCGACUGCCGAGCGAGAUUACGCUUGAGCGCCCCACUGAGGAUGCCCACGGACGAUUGGGGCACGG was tested, and the Kd was 7.71 nM. CCCAACGACUGCCUAGCGAGAUUAGGCUUGAGCGCCCCACUGAGGAUGCCCACGGGCGAUUGGGGCACGG showed a Kd of 8.18 nM. CCCAACGACUGCCUAGCGAGAUUAUGCUUGAGCGCCCCACUGAGGAUGCCCACGGGCGAUUGGGGCACGG gave a Kd of 7.71 nM. Work on CCCAAGGACUGCCGAGCGAGAUUAUGCUUGAGCGCCCCACUGAGGAUGCCCACGGGCGAUUGGGGCACGG yielded a Kd of 5.65 nM. In the case of CCCAACGACUGCUGAGCGAGAUUACGCCUGAGCGCCCCACUGAGGAUGCCCACGGGCGAUUGGGGCACGG, the Kd is reported as 6.27 nM. CCCAACGACUGCCGAGCCAGAUUACGCUUGAGCGCCCCACUGAGGAUGCCCACGGGCGAUUGGGGCACGG was tested, and the Kd was 6.13 nM. For CCCAAUGACUGCCGAGCGAGAUUACGCUUGGGCGCCCCACUGAGGAUGCCCACGGGCGAUUGGGGCACGG, the Kd was 8.72 nM. CCCAACGACUGCCGAGCGAGAUUGCGCUUGAGCGCCCCACUGAGGAUGCCCACGGGCGAUUGGGGUACGG was tested, and the Kd was 5.38 nM. Variant CCCAACGACUGCUGAGGGAGAUUACGCUUGAGCGCCCCACUGAGGAUGCCCACGGGCGAUUGGGGCACGG has a Kd of 5.11 nM. Work on CCCAACGACUGCCGAGCGAGAUUACGCUGGAGCGCCCCCCUGAGGAUGCCCACGGGCGAUUGGGGCACGG yielded a Kd of 24.7 nM. Work on CCCAACGACUGCCGAGCGAGAUUACGCUUGAGCGCCCCACGGAGGAUGCCCAUGGGCGAUUGGGGCACGG yielded a Kd of 3.62 nM.
